The values below come from BindingDB's records for doi:10.1016/j.bmc.2008.08.048 (National Institute of Diabetes and Digestive and Kidney …, 2008).

For this test, the target named is Transient receptor potential cation channel subfamily V member 1 (Rattus norvegicus, UniProt O35433). The experiment in a line: Agonist-enhancing activity at TRPV1 receptor in E15 rat primary dorsal root ganglion cells assessed as capsaicin-induced 45Ca2+ influx by microplate liquid scintillation counter. A digest of the protocol: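 E15 rat DRG cultures grown 5–6 days at 35°C. Uptake with capsaicin ~0.5 µM, 10 min at 20°C, 0.5 µCi/well 45Ca2+ in Tris-HBSS pH 7.5. Compound up to 50 µM, 0.2% DMSO, from 25 mM stocks. Counts normalized to in-plate capsaicin-only wells (100%, 4 wells). Variable-slope sigmoid fit gave EC50, Hill slope and ΔEmax.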

Each structure is given as a SMILES string.

Transient receptor potential cation channel subfamily V member 1, sequence (O35433 whole entry): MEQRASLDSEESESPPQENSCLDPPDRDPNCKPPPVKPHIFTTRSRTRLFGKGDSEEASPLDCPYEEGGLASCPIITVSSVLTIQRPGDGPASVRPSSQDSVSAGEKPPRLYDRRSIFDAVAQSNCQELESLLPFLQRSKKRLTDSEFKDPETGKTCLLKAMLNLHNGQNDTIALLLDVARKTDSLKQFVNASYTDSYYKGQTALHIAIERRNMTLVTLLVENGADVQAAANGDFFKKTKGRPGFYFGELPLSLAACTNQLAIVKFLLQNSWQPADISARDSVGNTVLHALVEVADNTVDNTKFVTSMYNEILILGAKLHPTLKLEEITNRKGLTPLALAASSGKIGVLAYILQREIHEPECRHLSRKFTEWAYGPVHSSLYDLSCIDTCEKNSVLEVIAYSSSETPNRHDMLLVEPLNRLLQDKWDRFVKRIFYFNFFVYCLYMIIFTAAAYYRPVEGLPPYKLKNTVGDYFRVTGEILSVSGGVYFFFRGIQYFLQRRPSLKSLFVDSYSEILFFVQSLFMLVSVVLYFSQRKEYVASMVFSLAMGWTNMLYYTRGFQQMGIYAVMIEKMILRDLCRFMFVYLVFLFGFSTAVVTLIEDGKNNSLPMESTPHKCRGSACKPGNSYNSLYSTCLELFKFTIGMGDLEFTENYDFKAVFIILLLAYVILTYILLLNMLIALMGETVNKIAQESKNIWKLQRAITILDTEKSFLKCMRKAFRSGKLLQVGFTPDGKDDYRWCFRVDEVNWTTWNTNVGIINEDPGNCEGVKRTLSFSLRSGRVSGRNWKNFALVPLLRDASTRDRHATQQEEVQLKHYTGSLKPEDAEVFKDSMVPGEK

For orientation: EC50 means the concentration giving half of the maximal effect. As for `CCOC(=O)C1=C(c2cccc(Cl)c2)N=C(C)C(C(=O)OCC)C1CC` (single isomer, unassigned; (+)) [3,5-diethyl-2-methyl-4-ethyl-6-(3-chlorophenyl)-1,4-(+)-dihydropyridine-3,5-dicarboxylate], the EC50 was 17 µM.
